Test results published in ChEMBL document CHEMBL3112515, “Discovery of novel 6,7-disubstituted-4-phenoxyquinoline derivatives bearing 5-(aminomethylene)pyrimidine-2,4,6-trione moiety as c-Met kinase inhibitors” (Bioorg Med Chem, 2014).

Columns and labels:
[1] = Cytotoxicity against human U87MG cells after 72 hrs by MTT assay; format: functional, cell-based, U-87MG ATCC; settings: U-87 MG
How it was run: (§1)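 Cells were grown in MEM with 10% FBS and seeded at about 4×10^3 cells per well, then held 24 h at 37 °C in 5% CO2. Compounds were added and the cells cultured 72 h. MTT was added to 5 µg/mL final for 4 h at 37 °C, and the formazan was dissolved in DMSO. IC50 is the mean of three determinations.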

A549 = experiment: Cytotoxicity against human A549 cells after 72 hrs by MTT assay; format: functional, cell-based; settings: A549, 72 h; how it was run: as §1
[2] = Cytotoxicity against human MKN45 cells after 72 hrs by MTT assay; settings: MKN-45, 72 h
[3] = Cytotoxicity against human H460 cells after 72 hrs by MTT assay; settings: NCI-H460, 72 h
[4] = molecular target: Hepatocyte growth factor receptor (Homo sapiens, UniProt P08581); experiment: Inhibition of c-Met (unknown origin) using poly (Glu, Tyr) 4:1 after 30 mins by HTRF assay
HT-29 = experiment: Cytotoxicity against human HT-29 cells after 72 hrs by MTT assay; settings: HT-29, 72 h

SMILES | IC50 [1] | IC50 (A549) | IC50 [2] | IC50 [3] | IC50 [4] | IC50 (HT-29)
COc1cc2c(Oc3ccc(N/C=C4\C(=O)NC(=O)N(c5ccc(F)c(Cl)c5)C4=O)cc3F)ccnc2cc1OCCCN1CCOCC1 | 580 nM | 270 nM | 110 nM | 120 nM | 5.14 nM | 280 nM
COc1cc2c(Oc3ccc(N/C=C4\C(=O)NC(=O)N(c5ccccc5C(F)(F)F)C4=O)cc3F)ccnc2cc1OCCCN1CCCCC1 | – | – | 100 nM | 930 nM | 18.5 nM | 1300 nM
COc1cc2c(Oc3ccc(N/C=C4\C(=O)NC(=O)N(c5ccc(F)cc5)C4=O)cc3F)ccnc2cc1OCCCN1CCN(C)CC1 | – | 510 nM | 120 nM | 120 nM | 3.15 nM | 310 nM
COc1cc2c(Oc3ccc(N/C=C4\C(=O)NC(=O)N(c5ccc(F)cc5F)C4=O)cc3F)ccnc2cc1OCCCN1CCOCC1 | – | – | 780 nM | 850 nM | 12.4 nM | 560 nM
COc1cc2c(Oc3ccc(N/C=C4\C(=O)NC(=O)N(c5ccccc5)C4=O)cc3F)ccnc2cc1OCCCN1CCCCC1 | 1300 nM | 510 nM | 280 nM | 220 nM | 4.31 nM | 160 nM
COc1cc(N2C(=O)NC(=O)/C(=C\Nc3ccc(Oc4ccnc5cc(OCCCN6CCOCC6)c(OC)cc45)c(F)c3)C2=O)c(OC)cc1Cl | – | – | 2400 nM | 540 nM | 32.8 nM | 1300 nM
COc1cc2c(Oc3ccc(N/C=C4\C(=O)NC(=O)N(c5ccc(C)cc5)C4=O)cc3F)ccnc2cc1OCCCN1CCC(C)CC1 | 920 nM | 990 nM | 56 nM | 59 nM | 1.64 nM | 140 nM
COc1cc(N2C(=O)NC(=O)/C(=C\Nc3ccc(Oc4ccnc5cc(OCCCN6CCCCC6)c(OC)cc45)c(F)c3)C2=O)c(OC)cc1Cl | – | – | 1970 nM | 1200 nM | 27.9 nM | 2600 nM
COc1cc(N2C(=O)NC(=O)/C(=C\Nc3ccc(Oc4ccnc5cc(OCCCN6CCN(C)CC6)c(OC)cc45)c(F)c3)C2=O)c(OC)cc1Cl | – | – | 480 nM | 1800 nM | 24.7 nM | 7700 nM
COc1cc2c(Oc3ccc(N/C=C4\C(=O)NC(=O)N(c5c(C)cccc5C)C4=O)cc3F)ccnc2cc1OCCCN1CCN(C)CC1 | – | – | 450 nM | 170 nM | 3.26 nM | 260 nM
COc1cc2c(Oc3ccc(N/C=C4\C(=O)NC(=O)N(c5ccc(F)cc5)C4=O)cc3F)ccnc2cc1OCCCN1CCC(C)CC1 | 3200 nM | 350 nM | 120 nM | 110 nM | 3.09 nM | 220 nM
COc1cc2c(Oc3ccc(N/C=C4\C(=O)NC(=O)N(c5c(C)cccc5C)C4=O)cc3F)ccnc2cc1OCCCN1CCOCC1 | 7100 nM | 2200 nM | 5500 nM | 85 nM | 3.03 nM | 140 nM
COc1cc2c(Oc3ccc(N/C=C4\C(=O)NC(=O)N(c5ccc(C)cc5)C4=O)cc3F)ccnc2cc1OCCCN1CCOCC1 | 8500 nM | 110 nM | 210 nM | 61 nM | 2.16 nM | 180 nM
COc1cc2c(Oc3ccc(N/C=C4\C(=O)NC(=O)N(c5c(C)cccc5C)C4=O)cc3F)ccnc2cc1OCCCN1CCC(C)CC1 | – | – | 130 nM | 150 nM | 2.83 nM | 120 nM
COc1cc2c(Oc3ccc(N/C=C4\C(=O)NC(=O)N(c5ccc(F)cc5F)C4=O)cc3F)ccnc2cc1OCCCN1CCCC1 | – | – | 2800 nM | 240 nM | 12.4 nM | 710 nM
COc1cc2c(Oc3ccc(N/C=C4\C(=O)NC(=O)N(c5c(C)cccc5C)C4=O)cc3F)ccnc2cc1OCCCN1CCCCC1 | 1200 nM | 310 nM | 490 nM | 160 nM | 3.72 nM | 200 nM
COc1cc2c(Oc3ccc(N/C=C4\C(=O)NC(=O)N(c5ccc(F)cc5F)C4=O)cc3F)ccnc2cc1OCCCN1CCN(C)CC1 | 1600 nM | 380 nM | 510 nM | 1170 nM | 8.35 nM | 1500 nM
COc1cc2c(Oc3ccc(N/C=C4\C(=O)NC(=O)N(c5ccccc5C(F)(F)F)C4=O)cc3F)ccnc2cc1OCCCN1CCC(C)CC1 | – | – | 310 nM | 380 nM | 18.3 nM | 600 nM
COc1cc2c(Oc3ccc(N/C=C4\C(=O)NC(=O)N(c5ccc(F)c(Cl)c5)C4=O)cc3F)ccnc2cc1OCCCN1CCCC1 | 680 nM | 190 nM | 72 nM | 54 nM | 2.38 nM | 190 nM
